The record followed here is ChEMBL document CHEMBL1157960, “10-Phenyl-[12]-cytochalasins Z7, Z8, and Z9 from the marine-derived fungus Spicaria elegans” (J Nat Prod, 2006).

A word on the pIC50: it is the IC50 on a negative log10 scale, so that one unit is a factor of ten. A lower pIC50 goes with a high IC50.

pIC50: −log10 of the molar value.

The subject of the first assay is P388. Put plainly: Cytotoxicity against mouse P388 cells after 72 hrs by MTT method. The class given is functional, cell-based. Conditions: P388, 72 h. In a few lines: (§1)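 Cells kept in RPMI-1640 with 10% FBS at 37 °C under 5% CO2/95% air. Seeded at 5 × 10^4 cells/mL and held 24 h before compound was added in DMSO at various concentrations. Incubation then ran 72 h. MTT (5 mg/mL stock) was added for 4 h, formazan was dissolved in DMSO, and absorbance was read at 540 nm. Result reported as IC50.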
On the technique in general: Tetrazolium assays rely on reduction of a dye to a coloured formazan, in cell work by metabolically active cells.
Take `C=C1[C@@H](C)[C@H]2[C@H](Cc3ccccc3)NC(=O)[C@]23OC(=O)/C=C/[C@H](C)[C@H](O)[C@@H](C)C/C=C/[C@H]3[C@@H]1O`: the pIC50 was 4.12.

For the molecule `CC1=C(C)[C@H]2[C@H](Cc3ccccc3)NC(=O)[C@]23OC(=O)/C=C/[C@H](C)[C@H](O)[C@@H](C)C/C=C/[C@H]3[C@@H]1O`, the pIC50 was 4.25.

Molecule `C[C@H]1C/C=C/[C@H]2[C@@H]3O[C@]3(C)[C@@H](C)[C@H]3[C@H](Cc4ccccc4)NC(=O)[C@]32OC(=O)O/C=C/[C@@](C)(O)C1=O` [CYTOCHALASIN E] had a negative-log IC50 (pIC50) of 7.03.

As to `CC1=C(C)[C@H]2[C@H](Cc3ccccc3)NC(=O)[C@]23OC(=O)O/C=C/[C@@](C)(O)C(=O)[C@@H](C)C/C=C/[C@H]3[C@@H]1O` [CYTOCHALASIN K], the pIC50 is 4.05.

On to `CC1=C(C)[C@H]2[C@H](Cc3ccccc3)NC(=O)[C@]23OC(=O)/C=C/[C@@](C)(O)C[C@@H](C)C/C=C/[C@H]3[C@@H]1O` [CYTOCHALASIN Z9], for which the pIC50 is 4.00.

A further assay has as its system A549. Put plainly: Cytotoxicity against human A549 cells after 72 hrs by MTT method. The format is functional, cell-based. Conditions: A549, 72 h. In a few lines:
as §1
As to `C=C1[C@@H](C)[C@H]2[C@H](Cc3ccccc3)NC(=O)[C@]23OC(=O)/C=C/[C@H](C)[C@H](O)[C@@H](C)C/C=C/[C@H]3[C@@H]1O`, the pIC50 was 5.06.

On to `CC1=C(C)[C@H]2[C@H](Cc3ccccc3)NC(=O)[C@]23OC(=O)/C=C/[C@H](C)[C@H](O)[C@@H](C)C/C=C/[C@H]3[C@@H]1O`, for which the negative logarithm of the IC50 (pIC50) is 4.68.

For the molecule `C[C@H]1C/C=C/[C@H]2[C@@H]3O[C@]3(C)[C@@H](C)[C@H]3[C@H](Cc4ccccc4)NC(=O)[C@]32OC(=O)O/C=C/[C@@](C)(O)C1=O` [CYTOCHALASIN E], the negative-log IC50 (pIC50) was 8.21.

`CC1=C(C)[C@H]2[C@H](Cc3ccccc3)NC(=O)[C@]23OC(=O)O/C=C/[C@@](C)(O)C(=O)[C@@H](C)C/C=C/[C@H]3[C@@H]1O` [CYTOCHALASIN K] had a pIC50 of 5.08.

`CC1=C(C)[C@H]2[C@H](Cc3ccccc3)NC(=O)[C@]23OC(=O)/C=C/[C@@](C)(O)C[C@@H](C)C/C=C/[C@H]3[C@@H]1O` [CYTOCHALASIN Z9] had a pIC50 of 5.06.
